Data set [1] has as its system Candida albicans. As to the kind of experiment: Antifungal activity against Candida albicans ATCC 24433 assessed as concentration required to 50% growth inhibition using alamar blue staining after 18 to 72 hrs by microdilution method. Format: functional. An outline of the steps: (§1)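 Serial broth microdilution in RPMI 1640 with 0.165 M MOPS. Inoculum was 1×10³–1×10⁴ cells/mL and incubation ran 18–72 h, both set per strain by growth rate, at 30 °C. MIC-2 is the lowest drug concentration giving 50% growth inhibition versus a drug-free control.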
A general note: Resazurin is reduced to fluorescent resorufin, in cell work by metabolically active cells.

A short description of data set [2]: Solubility in water at pH 6.8. It is filed as physicochemical.
Data set [3] deals with Candida albicans. Kind of data set: Antifungal activity against FLCZ-resistant Candida albicans ATCC MYA-573 assessed as concentration required to 80% growth inhibition using alamar blue staining after 18 to 72 hrs by microdilution method. It is filed as functional. An outline of the steps: (§2)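 Serial broth microdilution in YPD medium (1% yeast extract, 2% peptone, […]). Starting cell density (1 × 10³–1 × 10⁴ cells/mL) and incubation time (18–72 h) were set per strain by growth speed. MIC-1 is the lowest drug concentration giving 80% growth inhibition relative to the drug-free control.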

The subject of data set [4] is Pichia kudriavzevii. As to the kind of experiment: Antifungal activity against Candida krusei ATCC 44507 assessed as concentration required to 80% growth inhibition using alamar blue staining after 18 to 72 hrs by microdilution method. It is filed as functional. An outline of the steps:
(§3)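 Serial dilution in YPD medium (1% yeast extract, 2% peptone, […]), incubated at 37 °C. Inoculum was 1×10³–1×10⁴ cells/mL and incubation 18–72 h, both chosen per strain. MIC-1 is the lowest concentration giving 80% inhibition relative to a drug-free control.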

For data set [5], the system named is Pichia kudriavzevii. As to the kind of experiment: Antifungal activity against Candida krusei ATCC 44507 assessed as concentration required to 50% growth inhibition using alamar blue staining after 18 to 72 hrs by microdilution method. It is filed as functional. An outline of the steps: as §1
The test system of data set [6] is Nakaseomyces glabratus. Kind of data set: Antifungal activity against Candida glabrata ATCC 48435 assessed as concentration required to 50% growth inhibition using alamar blue staining after 18 to 72 hrs by microdilution method. Format: functional. An outline of the steps: as §1
The subject of data set [7] is Candida tropicalis. As to the kind of experiment: Antifungal activity against Candida tropicalis IAM 4965 assessed as concentration required to 50% growth inhibition using alamar blue staining after 18 to 72 hrs by microdilution method. Format: functional. An outline of the steps: as §1
A further data set concerns Saccharomyces cerevisiae. Kind of data set: Antifungal activity against Saccharomyces cerevisiae YPH500 assessed as concentration required to 50% growth inhibition using alamar blue staining after 18 to 72 hrs by microdilution method. Format: functional. The procedure, abridged: as §1
In data set [8] the test system is Nakaseomyces glabratus. Kind of data set: Antifungal activity against Candida glabrata ATCC 48435 assessed as concentration required to 80% growth inhibition using alamar blue staining after 18 to 72 hrs by microdilution method. Format: functional. An outline of the steps:
as §3

Data set [9] has as its system Candida albicans. As to the kind of experiment: Antifungal activity against FLCZ-susceptible Candida albicans ATCC 90028 assessed as concentration required to 80% growth inhibition using alamar blue staining after 18 to 72 hrs by microdilution method. Format: functional. The procedure, abridged: as §2
In data set [10] the test system is Candida tropicalis. As to the kind of experiment: Antifungal activity against Candida tropicalis ATCC 44508 assessed as concentration required to 80% growth inhibition using alamar blue staining after 18 to 72 hrs by microdilution method. It is filed as functional. An outline of the steps: as §3
Data set [11] in a line: Octanol-phosphate buffer partition coefficient, log D of the compound at pH 7.4. Format: physicochemical. The procedure, abridged:
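Compound was shaken 30 min in equal volumes of n-octanol and phosphate-buffered saline at pH 7.4, then centrifuged at 3000 rpm for 10 min. Each layer was assayed by LC/MS, and log D was taken from the partition ratio.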

Data set [12] can be described thus: Metabolic stability in human liver microsomes at 1 uM after 30 mins. It is filed as ADME, Microsome. The following applies: read-out: Stability. The procedure, abridged: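 Compound was preincubated with human liver microsomes (0.5 mg/mL protein) in sodium phosphate buffer pH 7.4 for 20 min at 37 °C. NADPH started the reaction, and MeOH stopped it after 30 min. Samples were centrifuged at 4 °C, and parent loss was quantified by LC/MS/MS.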
Background: Liver microsomes are vesicles of endoplasmic reticulum, rich in cytochrome P450 enzymes.

Values after ≈ are worked out from the molar mass of the structure shown.

For `OC(Cn1cncn1)(Cn1cncn1)c1ccc(F)cc1F` [FLUCONAZOLE], the MIC (commonly the lowest concentration found to suppress growth) in the data set on Candida albicans [1] is 0.25 µg/mL (≈ 0.816 µM); with Candida albicans [3], > 128 µg/mL; in the data set on Pichia kudriavzevii [4] it was 32 µg/mL (≈ 104 µM); in the data set on Pichia kudriavzevii [5], 16 µg/mL (≈ 52.2 µM); in the data set with Nakaseomyces glabratus [6] it was 2 µg/mL (≈ 6.53 µM); in the data set with Candida tropicalis [7], 0.25 µg/mL (≈ 0.816 µM). The MIC is 4 µg/mL (≈ 13.1 µM) in the data set on Saccharomyces cerevisiae, 16 µg/mL (≈ 52.2 µM) in the data set with Nakaseomyces glabratus [8], 0.25 µg/mL (≈ 0.816 µM) with Candida albicans [9] and 0.5 µg/mL (≈ 1.63 µM) in the data set with Candida tropicalis [10] (read-out: MIC). In data set [2], the solubility – broadly, the concentration that dissolves in the medium under given conditions – was > 2000 µg/mL.

Consider `Cc1c(-c2ccccc2)c(N2CC[C@H](N(C)C)C2)c2oc(C(C)(C)C)nc2c1C#N.Cl`, for which the MIC in the data set with Candida albicans [1] was 4 µg/mL; in the data set with Candida albicans [3] it was 0.125 µg/mL; in the data set with Pichia kudriavzevii [4], 2 µg/mL; in the data set with Pichia kudriavzevii [5], 4 µg/mL; in the data set on Nakaseomyces glabratus [6], ≤ 0.016 µg/mL; in the data set with Candida tropicalis [7], 0.063 µg/mL. Also, the minimal inhibitory concentration (MIC) was ≤ 0.016 µg/mL in the data set on Saccharomyces cerevisiae, 0.063 µg/mL with Nakaseomyces glabratus [8], 0.063 µg/mL with Candida albicans [9] and 0.032 µg/mL in the data set with Candida tropicalis [10] (read-out: MIC). For the same compound, the solubility in data set [2] worked out at 5 µg/mL. Besides, the logD (usually lipophilicity at a set pH, counting ionised and neutral species) in data set [11] amounted to 4.6. Further, the remaining at 0.5 h, 1 µM in data set [12] was 6%.

With `CN(C)[C@H]1CCN(c2c(-c3ccccc3)cc(C#N)c3oc(C(C)(C)C)cc23)C1`, the MIC is > 4 µg/mL in the data set with Candida albicans [1]; > 4 µg/mL with Pichia kudriavzevii [5]; > 4 µg/mL in the data set on Nakaseomyces glabratus [6]; 4 µg/mL (≈ 10.3 µM) in the data set on Candida tropicalis [7]; 2 µg/mL (≈ 5.16 µM) in the data set on Saccharomyces cerevisiae. The solubility in [2] was < 2 µg/mL. Moreover, in data set [11], the logD amounted to 5.4. Moreover, in data set [12], the remaining at 0.5 h, 1 µM was 20%.

As for `Cc1c(-c2ccccc2)c(N2CC[C@H](N(C)C)C2)c2oc(C3=CCCC3)nc2c1C#N`, the solubility in data set [2] is < 2 µg/mL. Moreover, the log distribution coefficient (logD) in data set [11] is 5.2. In addition, the MIC was determined as 4 µg/mL (≈ 9.7 µM) with Candida albicans [3]; 16 µg/mL (≈ 38.8 µM) with Pichia kudriavzevii [4]; 0.5 µg/mL (≈ 1.21 µM) in the data set on Nakaseomyces glabratus [8]; 4 µg/mL (≈ 9.7 µM) in the data set with Candida albicans [9]; 1 µg/mL (≈ 2.42 µM) in the data set with Candida tropicalis [10] (read-out: MIC).

As for `Cc1c(-c2ccccc2)c(N2CC[C@H](N(C)C)C2)c2oc(C3CCCC3)nc2c1C#N`, in [2], the solubility was < 2 µg/mL. Also, in data set [11], the logD came to 4.9. Further, the MIC with Candida albicans [3] was found to be 0.125 µg/mL (≈ 0.302 µM); in the data set with Pichia kudriavzevii [4], 2 µg/mL (≈ 4.82 µM); with Nakaseomyces glabratus [8], 0.032 µg/mL (≈ 0.0772 µM); with Candida albicans [9], 0.125 µg/mL (≈ 0.302 µM); with Candida tropicalis [10] (read-out: MIC), 0.063 µg/mL (≈ 0.152 µM).

Take `Cc1c(C#N)c2c(c(N3CC[C@H](N(C)C)C3)c1-c1ccccc1)OCC(C(C)(C)C)=N2`: the MIC was > 16 µg/mL in the data set on Candida albicans [1]; > 16 µg/mL in the data set with Pichia kudriavzevii [5]; 8 µg/mL (≈ 19.2 µM) in the data set with Nakaseomyces glabratus [6]; 16 µg/mL (≈ 38.4 µM) in the data set with Candida tropicalis [7]; 8 µg/mL (≈ 19.2 µM) in the data set on Saccharomyces cerevisiae. The compound further yielded a solubility in data set [2] of 56 µg/mL (≈ 134 µM). Further, in data set [11], the logD turned out to be 4.4.

Take `CN(C)[C@H]1CCN(c2c(-c3ccccc3)cc(C#N)c3oc(C(C)(C)C)nc23)C1`: the MIC in the data set on Candida albicans [1] is > 4 µg/mL; in the data set on Pichia kudriavzevii [5], > 16 µg/mL; in the data set on Nakaseomyces glabratus [6], > 4 µg/mL; with Candida tropicalis [7] it was > 4 µg/mL; in the data set on Saccharomyces cerevisiae, 4 µg/mL (≈ 10.3 µM).

Turning to `Cc1c(-c2ccccc2)c(N2CC[C@H](N(C)C)C2)c2oc(C3CCC3)nc2c1C#N`, the concentration in solution in data set [2] (solubility) was 7 µg/mL (≈ 17.5 µM). The logD in data set [11] is 4.5. The MIC is 0.125 µg/mL (≈ 0.312 µM) in the data set with Candida albicans [3], 0.5 µg/mL (≈ 1.25 µM) with Pichia kudriavzevii [4], 0.063 µg/mL (≈ 0.157 µM) in the data set on Candida albicans [9] and < 0.016 µg/mL in the data set with Candida tropicalis [10].

In turn, `Cc1c(-c2ccccc2)c(N2CC[C@H](N(C)C)C2)c2oc(N)nc2c1C#N` came in with a solubility in [2] of 18 µg/mL (≈ 49.8 µM). Moreover, the logD in data set [11] was 3.3. The MIC in the data set with Candida albicans [3] amounted to 2 µg/mL (≈ 5.53 µM); in the data set with Pichia kudriavzevii [4], 2 µg/mL (≈ 5.53 µM); in the data set with Nakaseomyces glabratus [8], 0.125 µg/mL (≈ 0.346 µM); with Candida albicans [9], 1 µg/mL (≈ 2.77 µM); in the data set on Candida tropicalis [10] (read-out: MIC) it was 0.5 µg/mL (≈ 1.38 µM).

Values taken from ChEMBL document CHEMBL1268918, “1,3-Benzoxazole-4-carbonitrile as a novel antifungal scaffold of β-1,6-glucan synthesis inhibitors” (Bioorg Med Chem, 2010).
